Screens from PubChem BioAssay.
This is a sample that favours compounds with a hit; in the whole collection about 1.8% have one here.
MT1-MMP act inh – inhibitors of human MT1-MMP activation; P50281; HT1080 RFP-PRO-GFP cells, GFP/RFP ratio fluorescence, overnight; percent of plate control window, DMSO zero; GFP/RFP ratio change, % at 20 µM; 360,000 tested, 0.061% active; AID 651647;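 active = GFP/RFP ratio change of at least 30% with cell ATP level not reduced by more than half and red fluorescence within 50% of control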
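Test system: HT1080 RFP-PRO-GFP cells; Benchmarks: DMSO and RFP-L50D-GFP cell wells; Timing: cells overnight before dosing, compound overnight, 37 °C, 5% CO2; Compound: one 20 µM compound dose with 1% DMSO; Read-out: GFP/RFP fluorescence ratio.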
Ecoli rRNA inh – selective bacterial rRNA inhibition in E. coli | E. coli WT GFP vs humanized-ribosome RFP mutants, fluorescence, 24 h; stronger effect = lower value; DMSO median 0, no signal -100 | GFP signal change (wild-type ribosome), % (concentration not given with the values) | 350,000 tested, 1.6% active | AID 720706;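 active = significant combined selectivity score with lowered wild-type GFP, culture density cut under 30%, mutant RFP and density less affected; inactive = any of these conditions unmet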
Cneo AK release – Cryptococcus neoformans lysis via adenylate kinase release. AID 651654. lysis activity, % at 15 µM. C. neoformans lysis, adenylate kinase release luminescence, 4 h; normalised: neutral wells 0, clomiphene wells 100. 360,000 tested, 0.2% active;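 active = mean lysis activity across replicates of at least 80%, whatever share of replicates individually reach that level; inactive = mean lysis activity below 80%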
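Schedule: static 4 h at 37 °C with compound, 1 h detection; system: C. neoformans cells; benchmarks: Clomiphene as positive control; buffer or medium: fresh YPD medium; measure: luminescence rise reflecting yeast cell lysis; measured by: luminescent adenylate kinase detection reagent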
iPSC survival up – increases survival of single human iPS cells | hiPSC single-cell survival, ATPlite luminescence; 100% = ROCK inhibitor wells, 0% = DMSO | survival enhancement, % at 20 µM | 360,000 tested, 0.044% active | AID 602274; in the data active = survival enhancement above about 18%;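 also: cells exposed to compounds for 16 hours before the ATP read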
DAGLB inhibitor – blocks human DAGLB lipase activity; Q8NCG7; HEK293T DAGLB membrane lysate, EnzChek fluorogenic substrate; inhibition, % at 5.17 µM; 340,000 tested, 0.059% active; AID 504411; in the data active = inhibition above about 34%;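 also: 0% = enzyme with vehicle and 100% = wells lacking enzyme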
Target sequence (Q8NCG7 whole entry, looked up): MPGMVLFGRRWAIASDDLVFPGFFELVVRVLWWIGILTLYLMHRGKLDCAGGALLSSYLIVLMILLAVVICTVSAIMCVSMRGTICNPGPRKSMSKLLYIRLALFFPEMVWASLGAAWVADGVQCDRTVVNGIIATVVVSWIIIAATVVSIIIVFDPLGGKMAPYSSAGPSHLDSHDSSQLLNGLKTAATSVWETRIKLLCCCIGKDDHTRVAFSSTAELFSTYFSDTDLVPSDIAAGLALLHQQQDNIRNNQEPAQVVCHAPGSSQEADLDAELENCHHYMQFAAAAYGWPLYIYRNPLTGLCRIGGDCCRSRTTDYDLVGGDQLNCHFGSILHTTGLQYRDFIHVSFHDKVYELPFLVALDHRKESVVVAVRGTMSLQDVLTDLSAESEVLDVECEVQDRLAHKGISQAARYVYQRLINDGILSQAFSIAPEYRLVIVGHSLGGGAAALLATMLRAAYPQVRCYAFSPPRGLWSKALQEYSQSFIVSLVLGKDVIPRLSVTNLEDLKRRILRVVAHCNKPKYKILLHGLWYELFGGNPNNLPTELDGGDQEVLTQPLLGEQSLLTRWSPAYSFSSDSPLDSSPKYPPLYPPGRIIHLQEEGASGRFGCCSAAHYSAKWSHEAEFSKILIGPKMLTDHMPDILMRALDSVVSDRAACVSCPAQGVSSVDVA
SKN-1 block – C. elegans SKN-1 inhibition. C. elegans VP596 Pgst-4::GFP/RFP ratio, acrylamide-induced, 24 h. inhibition, % at 21.8 µM. 360,000 tested, 0.49% active;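 active = interference check ratio from 0.5 to 1.5 plus GFP to RFP signal ratio inhibition reaching or exceeding a fixed threshold, cut at about 30% in these data, passing the limit was not always enough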
* hit, by the source's call; · = no result given; ! = not confirmed by another sample.

SMILES	MT1-MMP act inh	Ecoli rRNA inh	Cneo AK release	iPSC survival up	DAGLB inhibitor	SKN-1 block
Cc1ccc(-c2csc(NC(=O)C3CCN(S(=O)(=O)c4cccs4)CC3)n2)cc1	-10	·	·	-1	-6	1
c1ccc(CNc2nc(-c3cccnc3)cs2)cc1	-2	-9	·	-1	1	2
CNC[C@H]1Oc2ccc(NC(=O)Cc3cn(C)c4ccccc34)cc2CC(=O)N([C@@H](C)CO)C[C@H]1C	-3	2	83*!	-4	-1	6
COc1cc(NC(=O)Nc2ccc(Cl)c(Cl)c2)c(C(=O)O)cc1OC	1	-40*	-3	0	0	-11
O=C(N/N=C/c1cccs1)c1cc(-c2ccc(Cl)s2)[nH]n1	2	-22*	-2	0	-5	-3
Cc1ccc(Sc2nc(C)c([N+](=O)[O-])c(C)c2C#N)cc1	-2	-13	-2	0	·	-3
Cc1cc2c(NC(=O)Nc3ccc(C(C)(C)C)cc3)cccc2nn1	5	-33*	·	-1	1	-7
Fc1ccc(CSc2nsc(SCc3ccc(F)cc3)n2)cc1	4	14	1	-5	-17	1
CC[C@H](C)Cc1cn([C@@H](CCCN=C(N)N)C(=O)NCCCCCCCCCCC(=O)N2CCNCC2)nn1	0	-37*	20	0	0	-28
CC1CCN(CCOCCOc2ccc(Cl)cc2Br)CC1	-2	-30*	-1	1	2	6
Cc1noc(C)c1NC(=O)Nc1cccc2c1O[C@@H](CN(C)C(=O)Nc1ccc(F)cc1)[C@@H](C)CN([C@@H](C)CO)C2=O	·	-4	·	·	·	·
C[C@@H]1CN([C@@H](C)CO)C(=O)c2cc(C#CC(C)(C)O)cnc2O[C@@H]1CN(C)Cc1cncnc1	·	2	4	·	·	·
COc1cccc(/C=C/C(=O)Nc2ccc3nc4n(c(=O)c3c2)CCCC4)c1OC	6	-23*	·	1	1	-6
O=C(Nc1nccs1)[C@@H]1[C@@H](CO)[C@@H]2Cn3c(cccc3=O)[C@H]1N2C(=O)C1CCCCC1	·	7	·	·	·	·
CCC(C(=O)N(C(C)C)C(C)C)c1ccccc1 (stereo not drawn)	3	9	-2	1	0	37*
O=C(Nc1cccc(Cl)c1)N1N=CCC1c1ccccc1 (stereo not drawn)	4	-27*	6	0	·	8
COC(=O)CCN(Cc1ccccc1)S(=O)(=O)c1ccccc1Br	2	-9	1	1	-4	13
CNC(=O)C[C@@H]1CC[C@H]2[C@H](COc3ccc(NC(=O)Nc4cc(C)cc(C)c4)cc3C(=O)N2C)O1	·	-3	-1	·	·	·
CC(C)(C)S(=O)N1Cc2cc(C(=O)O)nc(-c3cccc(C#CCC4CCCC4)c3)c2[C@H]1CCO (stereo partly drawn)	·	-8	·	·	·	·
O=C(C[C@H]1CC[C@H]2[C@@H](COC[C@H](O)CN2C(=O)Nc2ccc3c(c2)OCO3)O1)N1CCN(c2ccccc2)CC1	·	4	91*	·	·	·
O=C(CSc1cccc2cccnc12)N/N=C/c1ccc(O)cc1	-1	-14*	-2	0	0	-8
COCCNC(=O)C[C@H]1C=C[C@H](NS(=O)(=O)c2ccc(C)cc2)[C@@H](CO)O1	·	2	105*	·	·	·
COc1cc(NC(=O)CSc2nnc(-c3cc(C)on3)o2)cc(OC)c1	2	-2	-2	-1	-3	-22
CCCNC(=O)C[C@@H]1CC[C@@H]2[C@H](COc3ccc(NC(=O)CCC)cc3C(=O)N2C)O1	·	3	110*	·	·	·
CCOc1ccc(N=Nc2c(=O)[nH]n3c(C)cc(C)nc23)cc1	18	12	·	0	4	45*
SMILES	MT1-MMP act inh	Ecoli rRNA inh	Cneo AK release	iPSC survival up	DAGLB inhibitor	SKN-1 block
CO[C@H]1CN(C)C(=O)c2cc(NC(=O)Nc3cccc(F)c3)ccc2OC[C@H](C)N(C)C[C@H]1C	·	-4	103*	·	·	·
CN1C(C(=O)c2ccccc2)=C(N)c2ccccc2S1(=O)=O	4	-23*	-2	-1	1	2
COc1ccc(NC(=O)Nc2ccc3c(c2)C(=O)N([C@@H](C)CO)C[C@@H](C)[C@H](CN(C)C)OCCCC[C@@H](C)O3)cc1	·	-1	·	·	·	·
O=c1ccc2cc3c([nH]c4ccc(Br)cc43)oc-2c1O	-55	·	0	-2	43*	28
CCCNC(=O)N1CC2(CN(C(=O)CCC)C2)c2c(n(C)c3cc(OC)ccc23)[C@H]1CO	·	-1	·	·	·	·
O=C(NC(=S)Nc1ccc(Br)c(Cl)c1)C1CC1	0	-27*	11	0	-5	13
C=C1C(=O)c2sccc2C(c2ccc(OC)c(OC)c2)C1COC(C)=O (stereo not drawn)	26	-25*	·	5	10	2
c1ccc(CCc2nn3c(Cn4cnc5ccccc54)nnc3s2)cc1	0	-24*	·	0	-1	-7
CC(C)NC(=O)Nc1ccc2c(c1)CC(=O)N([C@@H](C)CO)C[C@@H](C)[C@@H](CN(C)Cc1ccc3c(c1)OCO3)O2	·	6	-1	·	·	·
Cc1oc2ccc(OCc3ccc(Cl)cc3)cc2c1C(=O)O	3	-21	2	0	7	3
COC(=O)c1ccccc1NC(=O)C1COc2ccccc2O1 (stereo not drawn)	-3	·	0	-1	-27	17
C(=C\c1ccccn1)/c1ccccn1	0	6	2	0	4	16
COc1ccc(NC(=O)Nc2ccc3c(c2)C(=O)N([C@H](C)CO)C[C@H](C)[C@H](CN(C)C(=O)Cc2ccccc2)OCCCC[C@H](C)O3)cc1	·	1	101*	·	·	·
O=C(/C=C/Nc1ccc(F)c(F)c1)c1cccs1	-5	5	-19	-3	-3	44*
S=C(Nc1ccccc1)N1CCc2ccccc21	4	17	2	1	1	13
O=[N+]([O-])c1cccc(-c2csc(Nc3ccccc3)n2)c1	-1	-17	-1	0	2	35*
O=C(c1ccc(N2CCCCC2)c([N+](=O)[O-])c1)N1CCN(S(=O)(=O)c2ccccc2)CC1	7	-16	·	-1	10	-8
CC(C)NC(=O)Nc1ccc2c(c1)CC(=O)N([C@@H](C)CO)C[C@@H](C)[C@H](CN(C)C(=O)NC1CCCCC1)O2	·	2	-3	·	·	·
CCNC(=S)N/N=C/c1cc(C)ccc1C	4	3	·	5	-3	2
CCOC(=O)N1CCN(c2nc3ccccc3n3cnnc23)CC1	-3	-17*	·	2	-2	10
